In ChEMBL document CHEMBL3112425, “Design, synthesis, and structure-activity relationship studies of a potent PACE4 inhibitor” (J Med Chem, 2014):
Peptide text beside a SMILES is read from it. * marks the point of attachment. X1 = N=C(N)NC/C=C/CN*

Legend:
[1] = Acute toxicity in human DU145 cells assessed as cell death/lysis at 100 uM after 4 hrs by LDH assay; format: cell-based, DU-145; settings: read-out: INH
Method in brief: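 DU145 cells (RPMI 1640, 5% FBS, 37 °C, 5% CO2) plated; 24 h later peptides added at 100 μM. After 4 h, release of lactate dehydrogenase into the medium was quantified enzymatically with a commercial LDH cytotoxicity kit as the measure of acute membrane damage/lysis.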

[2] = molecular target: T1, Neuroendocrine convertase 2 (Homo sapiens, UniProt P16519); assay: Inhibition of human PC2 expressed in drosophila schneider 2 cells using pyroGlu-Arg-Thr-Lys-Arg-AMC as substrate after 1 hr
T1 sequence (P16519 whole entry): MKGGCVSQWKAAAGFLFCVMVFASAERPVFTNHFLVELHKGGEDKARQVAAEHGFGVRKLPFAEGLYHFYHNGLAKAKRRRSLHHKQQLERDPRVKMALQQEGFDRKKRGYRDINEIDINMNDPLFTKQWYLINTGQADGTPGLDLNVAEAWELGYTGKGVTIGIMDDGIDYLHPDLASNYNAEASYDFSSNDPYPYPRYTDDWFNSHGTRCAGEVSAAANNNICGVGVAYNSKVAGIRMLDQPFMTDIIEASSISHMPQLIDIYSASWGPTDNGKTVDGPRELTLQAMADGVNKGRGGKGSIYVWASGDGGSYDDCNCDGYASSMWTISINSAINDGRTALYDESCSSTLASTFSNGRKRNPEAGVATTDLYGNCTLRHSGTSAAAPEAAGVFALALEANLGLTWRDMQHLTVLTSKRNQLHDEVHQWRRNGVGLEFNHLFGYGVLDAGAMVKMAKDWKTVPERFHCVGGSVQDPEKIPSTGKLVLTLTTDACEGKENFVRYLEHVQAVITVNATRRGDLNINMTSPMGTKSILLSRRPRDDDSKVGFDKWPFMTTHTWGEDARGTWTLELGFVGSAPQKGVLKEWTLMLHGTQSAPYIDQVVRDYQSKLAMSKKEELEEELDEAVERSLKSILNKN
Method in brief: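 Human enzymes were expressed in Drosophila S2 cells and purified. Fluorogenic pyroGlu-RTKR-AMC was used at fixed concentration with varied inhibitor, 37 °C over 1 h. Buffers: furin, 100 mM Hepes pH 7.5, 1 mM CaCl2, 1 mM β-mercaptoethanol, 1.8 mg/mL BSA; PACE4 and PC7, 20 mM Bis-Tris pH 6.5, 1 mM CaCl2, 1.8 mg/mL BSA; PC2, same buffer at pH 5.7. Ki from IC50 (Cheng–Prusoff), or apparent Ki (Morrison) for tight binders. Triplicate, mean ± SD.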

- Ki [2]: 1.7 nM
SMILES: CC(=O)N[C@@H](CC(C)C)C(=O)N[C@@H](CC(C)C)C(=O)N[C@@H](CC(C)C)C(=O)N[C@@H](CC(C)C)C(=O)N[C@@H](CCCNC(=N)N)C(=O)N[C@H](C(=O)N[C@@H](CCCCN)C(=O)NC/C=C/CNC(=N)N)C(C)C (Ac-LLLLRVK-X1)
- cytotoxicity at 4 h, 100 µM [1]: < 5%
